{"data": "Results of several laboratories", "target": "Serine/threonine-protein kinase 26 (STK26, Homo sapiens, UniProt Q9P289)", "note": "Lines come from different studies, so protocols differ."}
{"SMILES": "COc1cnc(Nc2cccc(S(N)(=O)=O)c2)nc1N1CCN(c2ccccc2)C(=O)C1", "test": "binding, competition with immobilised ligand", "setting": "1 µM", "remaining binding [%]": 83}
{"SMILES": "c1cncc(-c2cccc(Nc3nccc(NC4CCCCC4)n3)c2)c1", "test": "binding, competition with immobilised ligand", "setting": "10 µM", "remaining binding [%]": 83}
{"SMILES": "O=C(Nc1c[nH]nc1C(=O)NC1CCNCC1)c1cc(F)cc(F)c1", "test": "binding, competition with immobilised ligand", "setting": "1 µM", "remaining binding [%]": 68}
{"SMILES": "NS(=O)(=O)c1cc(NC(=O)C2(c3ccccc3Cl)CC2)ccc1Oc1cccc(Cl)c1", "test": "cell-free assay, competition with immobilised ligand", "setting": "1 µM", "remaining binding [%]": 100}
{"SMILES": "FC(F)(F)Oc1cccc(-c2cnc3ccc(-c4ccncc4)nn23)c1", "test": "cell-free assay, competition with immobilised ligand", "setting": "5 µM", "remaining binding [%]": 59}
{"SMILES": "Nc1ncc2c(n1)-c1c([nH]c3ccc(C#CC4CC4)cc13)CCCC2", "test": "binding, competition with immobilised ligand", "setting": "1 µM", "remaining binding [%]": 99}
{"SMILES": "Cc1cnc(Nc2ccc(C(=O)N3CCC(N4CCCC4)CC3)cc2)nc1-c1cc2ccccc2s1", "test": "binding, competition with immobilised ligand", "setting": "1 µM", "remaining binding [%]": 77}
{"SMILES": "CNC(=O)[C@@H]1CC[C@@H](n2c(-c3ccc4cnccc4c3)nc3ccc(C(=O)NCc4cccc(C(N)=O)c4)cc32)C1", "test": "binding, competition with immobilised ligand", "setting": "1 µM", "remaining binding [%]": 100}
{"SMILES": "CCC(=O)N[C@@H]1CC[C@H](C(=O)N(C)c2ccc(-c3nc4ccccc4o3)cc2)C1", "test": "cell-free assay, competition with immobilised ligand", "setting": "1 µM", "remaining binding [%]": 77}
{"SMILES": "O=C(NCCCN1CCOCC1)c1ccc(Nc2nccc(-c3cc4ccccc4s3)n2)cc1", "test": "binding, competition with immobilised ligand", "setting": "1 µM", "remaining binding [%]": 87}
{"SMILES": "O=C(Nc1cccnn1)N1CCC(=Cc2cccc(Oc3ccc(C(F)(F)F)cn3)c2)CC1", "test": "cell-free assay, competition with immobilised ligand", "setting": "1 µM", "remaining binding [%]": 100}
{"SMILES": "O=C(c1ccc(Nc2ncc(Cl)c(-c3ccc(Cl)s3)n2)cc1)N1CCC(N2CCCC2)CC1", "test": "binding, competition with immobilised ligand", "setting": "1 µM", "remaining binding [%]": 30}
{"SMILES": "Cc1nc(C2CCN(C(=O)c3ccc(OC(F)(F)F)cc3N)CC2)c2ncc(N3CCN(C)CC3)cc2n1", "test": "cell-free assay, competition with immobilised ligand", "setting": "1 µM", "remaining binding [%]": 100}
{"SMILES": "CN1CCN(c2ccc(Nc3nccc(-c4cccc([N+](=O)[O-])c4)n3)cc2C(F)(F)F)CC1", "test": "binding", "setting": "10 µM", "remaining binding [%]": 33}
